Laboratory results as given in ChEMBL document CHEMBL4364256, “Design, synthesis and biological evaluation of antimicrobial diarylimine and -amine compounds targeting the interaction between the bacterial NusB and NusE proteins” (Eur J Med Chem, 2019).
Values after ≈ are worked out from the molar mass of the structure shown.

Columns and labels:
[1] = system: Streptococcus pneumoniae; experiment: Antimicrobial activity against Streptococcus pneumoniae ATCC 49619 incubated for 20 hrs by microdilution method; type: functional; conditions: ATCC 49619, 20 h
Summary of the method: (§1)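 Broth microdilution MIC testing done following CLSI guidelines.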

[2] = system: Staphylococcus aureus; experiment: microbe, parasite or virus in culture; conditions: ATCC 29213, 20 h
[3] = system: Acinetobacter baumannii; experiment: Antimicrobial activity against Acinetobacter baumannii ATCC 19606 incubated for 20 hrs by microdilution method; type: functional; conditions: ATCC 19606 = CIP 70.34 = JCM 6841, 20 h; summary of the method: as §1
[4] = system: Pseudomonas aeruginosa; experiment: Antimicrobial activity against Pseudomonas aeruginosa ATCC 27853 incubated for 20 hrs by microdilution method; type: functional; conditions: ATCC 27853, 20 h; summary of the method: as §1
[5] = microbe, parasite or virus in culture; conditions: Enterobacter cloacae, ATCC 13047, 20 h
[6] = system: Enterococcus faecium; experiment: Antimicrobial activity against Enterococcus faecium ATCC 19433 incubated for 20 hrs by microdilution method; type: functional; conditions: ATCC 19433, 20 h; summary of the method: as §1
[7] = system: Staphylococcus aureus; experiment: microbe, parasite or virus in culture; conditions: ATCC 25923, 20 h
[8] = system: Bacillus subtilis; experiment: Inhibition of N-terminal LgBiT-fused Bacillus subtilis NusB expressed in Escherichia coli BL21(DE3)pLysS interaction with C- terminal SmBiT-fused Bacillus subtilis NusE expressed in Escherichia coli BL21(DE3)pLysS at 100 uM preincubated for 10 mins followed by NusE addition and measured after 10 mins by nano-glo luciferase assay relative to control
Summary of the method: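 NusB and NusE were mixed 1:1 at 1 µM in PBS, with compound at 100 µM. The read-out was percent inhibition of the NusB-NusE interaction.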

Compound | MIC [1] [µg/mL] | MIC [2] [µg/mL] | MIC [3] [µg/mL] | MIC [4] [µg/mL] | MIC [5] [µg/mL] | MIC [6] [µg/mL] | MIC [7] [µg/mL] | inhibition [8] [%]
O=[N+]([O-])c1ccc(O)c(/C=N/c2cccc(C(F)(F)F)c2)c1 | 32 (≈ 103 µM) | 64 (≈ 206 µM) | 256 (≈ 825 µM) | > 256 | 256 (≈ 825 µM) | > 256 | 16 (≈ 51.6 µM) | 56.2
O=[N+]([O-])c1ccc(O)c(CNc2ccc(Cl)cc2)c1 | 16 (≈ 57.4 µM) | 4 (≈ 14.4 µM) | > 256 | 256 (≈ 919 µM) | 128 (≈ 459 µM) | 32 (≈ 115 µM) | 8 (≈ 28.7 µM) | 53.6
C#Cc1cccc(NCc2cc([N+](=O)[O-])ccc2O)c1 | 8 (≈ 29.8 µM) | 16 (≈ 59.6 µM) | 128 (≈ 477 µM) | > 256 | > 256 | 16 (≈ 59.6 µM) | 16 (≈ 59.6 µM) | 47.7
O=C(O)c1cccc(/N=C/c2cc([N+](=O)[O-])ccc2O)c1 | 16 (≈ 55.9 µM) | 16 (≈ 55.9 µM) | 64 (≈ 224 µM) | > 256 | > 256 | > 256 | 4 (≈ 14 µM) | 78.5
C#Cc1ccc(/N=C/c2cc([N+](=O)[O-])ccc2O)cc1 | 64 (≈ 240 µM) | 16 (≈ 60.1 µM) | > 256 | > 256 | > 256 | 128 (≈ 481 µM) | 4 (≈ 15 µM) | 76.3
O=[N+]([O-])c1ccc(O)c(/C=N/c2ccccc2)c1 | 32 (≈ 132 µM) | 16 (≈ 66.1 µM) | 256 (≈ 1060 µM) | > 256 | > 256 | > 256 | 4 (≈ 16.5 µM) | 39.2
O=[N+]([O-])c1ccc(O)c(/C=N/c2ccc(C(F)(F)F)cc2)c1 | 16 (≈ 51.6 µM) | 16 (≈ 51.6 µM) | 256 (≈ 825 µM) | > 256 | > 256 | 256 (≈ 825 µM) | 8 (≈ 25.8 µM) | 68.9
O=[N+]([O-])c1ccc(O)c(CNc2ccccc2O)c1 | 64 (≈ 246 µM) | 32 (≈ 123 µM) | 128 (≈ 492 µM) | 256 (≈ 984 µM) | 256 (≈ 984 µM) | 256 (≈ 984 µM) | 16 (≈ 61.5 µM) | 81.5
C#Cc1cccc(/N=C/c2ccccc2O)c1 | > 256 | > 256 | > 256 | > 256 | > 256 | > 256 | 256 (≈ 1160 µM) | 25.7
C#Cc1cccc(/N=C/c2cc([N+](=O)[O-])ccc2OC)c1 | > 256 | > 256 | > 256 | > 256 | > 256 | > 256 | > 256 | 40.4
C#Cc1cccc(NCc2cccc([N+](=O)[O-])c2O)c1 | 256 (≈ 954 µM) | 16 (≈ 59.6 µM) | > 256 | > 256 | > 256 | > 256 | 128 (≈ 477 µM) | 64.5
C#Cc1cccc(/N=C/c2cccc([N+](=O)[O-])c2)c1 | > 256 | 128 (≈ 511 µM) | 16 (≈ 63.9 µM) | > 256 | > 256 | > 256 | 256 (≈ 1020 µM) | 24.7
CC(C)(C)c1cccc(/N=C/c2cc([N+](=O)[O-])ccc2O)c1 | 256 (≈ 858 µM) | 16 (≈ 53.6 µM) | 128 (≈ 429 µM) | > 256 | > 256 | > 256 | 4 (≈ 13.4 µM) | 51.3
O=[N+]([O-])c1ccc(O)c(CNc2ccccc2)c1 | 64 (≈ 262 µM) | 32 (≈ 131 µM) | 256 (≈ 1050 µM) | > 256 | > 256 | 128 (≈ 524 µM) | 16 (≈ 65.5 µM) | 4.6
O=[N+]([O-])c1ccc(O)c(CNc2cccc3ccccc23)c1 | 16 (≈ 54.4 µM) | 4 (≈ 13.6 µM) | 256 (≈ 870 µM) | > 256 | > 256 | 16 (≈ 54.4 µM) | 4 (≈ 13.6 µM) | 47.4
C#Cc1cccc(/N=C/c2cc(Cl)cc(Cl)c2O)c1 | 8 (≈ 27.6 µM) | 64 (≈ 221 µM) | 128 (≈ 441 µM) | > 256 | > 256 | 256 (≈ 882 µM) | 32 (≈ 110 µM) | 54.2
C#Cc1ccccc1/N=C/c1cc([N+](=O)[O-])ccc1O | 32 (≈ 120 µM) | 16 (≈ 60.1 µM) | > 256 | > 256 | > 256 | > 256 | 4 (≈ 15 µM) | 71.4
C#Cc1cccc(/N=C/c2cc(O)ccc2[N+](=O)[O-])c1 | > 256 | 256 (≈ 961 µM) | 256 (≈ 961 µM) | > 256 | > 256 | > 256 | 256 (≈ 961 µM) | 52.2
C#Cc1cccc(NCc2ccc([N+](=O)[O-])cc2O)c1 | 16 (≈ 59.6 µM) | 8 (≈ 29.8 µM) | 64 (≈ 239 µM) | > 256 | > 256 | 32 (≈ 119 µM) | 8 (≈ 29.8 µM) | 48.2
O=[N+]([O-])c1ccc(O)c(CNc2cccc(O)c2)c1 | 128 (≈ 492 µM) | 128 (≈ 492 µM) | > 256 | > 256 | > 256 | > 256 | 64 (≈ 246 µM) | 66.7
C#Cc1cccc(/N=C/c2cc(F)ccc2O)c1 | 256 (≈ 1070 µM) | > 256 | 256 (≈ 1070 µM) | 256 (≈ 1070 µM) | > 256 | > 256 | 256 (≈ 1070 µM) | 28.1
C#Cc1cccc(NCc2cccc([N+](=O)[O-])c2)c1 | > 256 | > 256 | > 256 | > 256 | > 256 | > 256 | > 256 | 33.1
O=[N+]([O-])c1ccc(O)c(CNc2cccc(C(F)(F)F)c2)c1 | 16 (≈ 51.2 µM) | 4 (≈ 12.8 µM) | 64 (≈ 205 µM) | > 256 | 256 (≈ 820 µM) | 16 (≈ 51.2 µM) | 4 (≈ 12.8 µM) | 61.7
C#Cc1cccc(/N=C/c2cc([N+](=O)[O-])cc(Br)c2O)c1 | 128 (≈ 371 µM) | 32 (≈ 92.7 µM) | 256 (≈ 742 µM) | > 256 | > 256 | > 256 | 32 (≈ 92.7 µM) | 74.1
CO[C@H]1/C=C/O[C@@]2(C)Oc3c(C)c(O)c4c(O)c(c(/C=N/N5CCN(C)CC5)c(O)c4c3C2=O)NC(=O)/C(C)=C\C=C\[C@H](C)[C@H](O)[C@@H](C)[C@@H](O)[C@@H](C)[C@H](OC(C)=O)[C@@H]1C [RIFAMPIN] | 0.0625 (≈ 0.0759 µM) | 0.0125 (≈ 0.0152 µM) | 4 (≈ 4.86 µM) | > 256 | > 256 | 2 (≈ 2.43 µM) | 0.0125 (≈ 0.0152 µM) | 
